For nine compounds, IC50, MIC and Ratio results are on record in ChEMBL document CHEMBL3085642, “Synthesis and evaluation of novel 4-nitropyrrole-based 1,3,4-oxadiazole derivatives as antimicrobial and anti-tubercular agents” (Eur J Med Chem, 2013).

Converted amounts (≈) assume the structure as drawn.

Assay [1] concerns Vero. The assay is described as follows: Cytotoxicity against african green monkey Vero cells after 72 hrs by MTT assay. Particulars: Chlorocebus sabaeus. It is filed as cell-based. In outline: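 Vero cells were exposed to compounds for 72 h. Viability was measured by cellular conversion of MTT into formazan (non-radioactive proliferation assay), and the cytotoxic concentration was reported as IC50.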
Background: Formazan colour is commonly taken as a measure of viable cells.

In assay [2] the test system is Bacillus spizizenii. Briefly: Antibacterial activity against Bacillus subtilis ATCC 6633 by two fold broth dilution method. It is filed as functional. A general note: Broth dilution looks for growth in wells or tubes with falling amounts of substance.
Assay [3] deals with Candida albicans. The assay is described as follows: Antifungal activity against Candida albicans after 48 hrs by two fold agar dilution method. It is filed as functional. In outline:
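Two-fold serial dilutions in DMSO were tested against C. albicans by agar dilution. Cultures were incubated for 48 h at 35 °C and growth was monitored. MIC was taken as the lowest concentration (highest dilution) that arrested fungal growth.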
A general note: In agar dilution, organisms are placed on agar that contains the substance at set levels.

For assay [4], the system named is Escherichia coli. The assay is described as follows: Antibacterial activity against Escherichia coli ATCC 25922 by two fold broth dilution method. The format is functional.
The test system of assay [5] is Staphylococcus aureus. The assay is described as follows: Antibacterial activity against methicillin-resistant Staphylococcus aureus ATCC 43866 by broth dilution method. The format is functional.
Assay [6] concerns Staphylococcus aureus. The assay is described as follows: Ratio of ciprofloxacin MIC to compound MIC against methicillin-susceptible Staphylococcus aureus ATCC 35556. The format is functional.
For assay [7], the system named is Klebsiella pneumoniae. Briefly: Antibacterial activity against Klebsiella pneumoniae by two fold broth dilution method. The format is functional.
Assay [8] concerns Staphylococcus aureus. The assay is described as follows: Ratio of ciprofloxacin MIC to compound MIC against Staphylococcus aureus ATCC 25923. It is filed as functional.
Assay [9] relates to Staphylococcus aureus. Briefly: Antibacterial activity against methicillin-susceptible Staphylococcus aureus ATCC 35556 by broth dilution method. It is filed as functional.
Assay [10] deals with Staphylococcus aureus. Briefly: Antibacterial activity against Staphylococcus aureus ATCC 25923 by two fold broth dilution method. It is filed as functional.
Assay [11] relates to Candida albicans. Briefly: Ratio of ampotericin-B MIC to compound MIC against Candida albicans. It is filed as functional.
Assay [12] has as its system Mycobacterium tuberculosis. The assay is described as follows: Antitubercular activity against Mycobacterium tuberculosis H37Rv after 7 days by resazurin microtitre assay. The format is functional. Particulars: 168 h.
In assay [13] the test system is Escherichia coli. Briefly: Ratio of ciprofloxacin MIC to compound MIC against Escherichia coli ATCC 25922. It is filed as functional.

As to `COc1ccc(-c2nnc(-c3cc([N+](=O)[O-])cn3C)o2)cc1`, half-maximal inhibition in assay [1] (IC50) was put at 281 µM. Moreover, the minimal inhibitory concentration (MIC) (commonly the lowest concentration that inhibits growth of the organism) in assay [2] is 1.56 µg/mL (≈ 5.2 µM); in assay [3], 1.56 µg/mL (≈ 5.2 µM); in assay [4], 6.25 µg/mL (≈ 20.8 µM); in assay [5], 1.56 µg/mL (≈ 5.2 µM); in assay [7] it was 12.5 µg/mL (≈ 41.6 µM); in assay [9] it was 0.39 µg/mL (≈ 1.3 µM). Also, in assay [10], the minimum inhibitory concentration (MIC) was 0.78 µg/mL (≈ 2.6 µM). Besides, the Ratio in assay [6], in assay [8] and in assay [11] was 2 each time.
Regarding `Cn1cc([N+](=O)[O-])cc1-c1nnc(-c2ccccc2OC(F)(F)F)o1`, inhibition in [1] was half-maximal at 308 µM (IC50). Further, the MIC was found to be 3.8 µg/mL (≈ 10.7 µM) in assay [12]; 1.56 µg/mL (≈ 4.4 µM) in assay [2]; 1.56 µg/mL (≈ 4.4 µM) in assay [3]; 3.12 µg/mL (≈ 8.82 µM) in assay [4]; 1.56 µg/mL (≈ 4.4 µM) in assay [5]; 12.5 µg/mL (≈ 35.3 µM) in assay [7]. The minimal inhibitory concentration (MIC) in assay [9] came to 0.39 µg/mL (≈ 1.1 µM); in assay [10] it was 0.78 µg/mL (≈ 2.2 µM). Moreover, the Ratio in assay [6], in assay [8] and in assay [11] was 2 in each case.
With `Cn1cc([N+](=O)[O-])cc1-c1nnc(Cc2ccc(F)c3ccccc23)o1`, the half-inhibitory concentration (IC50) (commonly the concentration at which inhibition is half-maximal) in [1] came to 119 µM. For the same compound, the minimum inhibitory concentration (MIC) was determined as 1.56 µg/mL (≈ 4.43 µM) in assay [2]; 1.56 µg/mL (≈ 4.43 µM) in assay [3]; 6.25 µg/mL (≈ 17.7 µM) in [4]; 1.56 µg/mL (≈ 4.43 µM) in assay [5]; 12.5 µg/mL (≈ 35.5 µM) in [7]; 0.39 µg/mL (≈ 1.11 µM) in [9]. This compound also came in with an MIC in assay [10] of 0.78 µg/mL (≈ 2.21 µM). The Ratio in [6], in assay [8] and in assay [11] was 2 in each case.
In the case of `Cn1cc([N+](=O)[O-])cc1-c1nnc(C2CCCNC2)o1` (centres undefined), the IC50 in [1] is 611 µM. In addition, the minimum inhibitory concentration (MIC) in assay [12] came out at 35.6 µg/mL (≈ 128 µM); in assay [2] it was 1.56 µg/mL (≈ 5.63 µM); in [3], 1.56 µg/mL (≈ 5.63 µM); in assay [4], 3.12 µg/mL (≈ 11.3 µM); in assay [5], 1.56 µg/mL (≈ 5.63 µM); in [7], 12.5 µg/mL (≈ 45.1 µM). In addition, the minimal inhibitory concentration (MIC) in assay [9] came out at 0.39 µg/mL (≈ 1.41 µM); in assay [10] it was 0.78 µg/mL (≈ 2.81 µM). Moreover, the Ratio in assay [6], in assay [8] and in assay [11] was 2 each time.
With `Cn1cc([N+](=O)[O-])cc1-c1nnc(-c2ccco2)o1`, the IC50 in assay [1] was 190 µM. The MIC in assay [12] was found to be 60.2 µg/mL (≈ 231 µM); in assay [2] it was 1.56 µg/mL (≈ 6 µM); in assay [3], 1.56 µg/mL (≈ 6 µM); in assay [4] it was 3.12 µg/mL (≈ 12 µM); in [5], 1.56 µg/mL (≈ 6 µM); in assay [7] it was 50 µg/mL (≈ 192 µM). Besides, the MIC amounted to 1.56 µg/mL (≈ 6 µM) in assay [9] and 0.78 µg/mL (≈ 3 µM) in [10]. Further, the Ratio in assay [8] and in [11] was 2 each time.
`COc1cccc(-c2nnc(-c3cc([N+](=O)[O-])cn3C)o2)c1` returned a concentration for half-maximal inhibition (IC50) in assay [1] of 299 µM. The MIC in assay [12] amounted to 37.4 µg/mL (≈ 125 µM); in assay [2], 1.56 µg/mL (≈ 5.2 µM); in assay [3], 1.56 µg/mL (≈ 5.2 µM); in [4], 3.12 µg/mL (≈ 10.4 µM); in assay [5] it was 1.56 µg/mL (≈ 5.2 µM); in [7], 12.5 µg/mL (≈ 41.6 µM). Also, the minimal inhibitory concentration (MIC) worked out at 0.39 µg/mL (≈ 1.3 µM) in [9] and 0.78 µg/mL (≈ 2.6 µM) in [10]. Besides, the Ratio in [6], in [8] and in [11] was 2 in each case.
In turn, `O=[N+]([O-])c1c[nH]c(-c2nnc(-c3ccc[nH]3)o2)c1` showed an IC50 in assay [1] of 226 µM. The minimal inhibitory concentration (MIC) amounted to 15.7 µg/mL (≈ 64 µM) in [12]; 1.56 µg/mL (≈ 6.36 µM) in assay [2]; 1.56 µg/mL (≈ 6.36 µM) in assay [3]; 0.78 µg/mL (≈ 3.18 µM) in assay [4]; 1.56 µg/mL (≈ 6.36 µM) in assay [5]; 12.5 µg/mL (≈ 51 µM) in assay [7]. In addition, the MIC was determined as 1.56 µg/mL (≈ 6.36 µM) in assay [9] and 0.78 µg/mL (≈ 3.18 µM) in [10]. The Ratio in assay [8] and in [13] was 2 each time.
`Cn1cc([N+](=O)[O-])cc1-c1nnc(-c2ccc(C#N)cc2)o1` registered an IC50 in [1] of 315 µM. Besides, the minimum inhibitory concentration (MIC) turned out to be 84.6 µg/mL (≈ 287 µM) in assay [12]; 1.56 µg/mL (≈ 5.28 µM) in assay [2]; 1.56 µg/mL (≈ 5.28 µM) in assay [3]; 6.25 µg/mL (≈ 21.2 µM) in [4]; 1.56 µg/mL (≈ 5.28 µM) in assay [5]; 12.5 µg/mL (≈ 42.3 µM) in assay [7]. Further, the minimal inhibitory concentration (MIC) in assay [9] amounted to 0.39 µg/mL (≈ 1.32 µM); in [10], 0.78 µg/mL (≈ 2.64 µM). Further, the Ratio in assay [6], in [8] and in assay [11] was 2 each time.
For the compound `COc1cc(/C=C/c2nnc(-c3cc([N+](=O)[O-])cn3C)o2)ccc1O`, in assay [1], the concentration for half-maximal inhibition (IC50) stood at 202 µM. Moreover, the minimum inhibitory concentration (MIC) was 51.8 µg/mL (≈ 151 µM) in [12]; 1.56 µg/mL (≈ 4.56 µM) in assay [2]; 12.5 µg/mL (≈ 36.5 µM) in assay [3]; 3.12 µg/mL (≈ 9.13 µM) in [4]; 1.56 µg/mL (≈ 4.56 µM) in assay [5]; 50 µg/mL (≈ 146 µM) in [7]. The minimal inhibitory concentration (MIC) was 0.39 µg/mL (≈ 1.14 µM) in assay [9] and 0.78 µg/mL (≈ 2.28 µM) in assay [10]. In addition, the Ratio in [6], in assay [8] and in assay [11] was 2 throughout.
